Measured values published in ChEMBL document CHEMBL2417407, “Regioselective synthesis of phenanthrenes and evaluation of their anti-oxidant based anti-inflammatory potential” (Eur J Med Chem, 2013).
Values after ≈ are worked out from the molar mass of the structure shown.

What was measured:
THP-1 [1] = test: Cytotoxicity against human THP1 cells assessed as cell viability at 1 uM after 24 hrs by CCK-8 assay relative to untreated control; type: cell-based; conditions: thp-1, 24 h
Summary of the method: (§1)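 THP-1 cells were seeded at 2 × 10⁵ cells/well and exposed to compound in serum-free medium for 24 h at 37 °C under 5% CO2. CCK-8 reagent was then added for 2 h and absorbance was read at 450 nm. Relative viability was calculated as absorbance of treated cells divided by absorbance of untreated cells. Triplicates, two independent experiments.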

THP-1 [2] = test: Cytotoxicity against human THP1 cells assessed as cell viability at 10 uM after 24 hrs by CCK-8 assay relative to untreated control; type: cell-based; conditions: thp-1, 24 h; summary of the method: as §1
THP-1 [3] = test: Cytotoxicity against human THP1 cells assessed as cell viability at 50 uM after 24 hrs by CCK-8 assay relative to untreated control; type: cell-based; conditions: thp-1, 24 h; summary of the method: as §1
THP-1 [4] = test: Cytotoxicity against human THP1 cells assessed as cell viability at 100 uM after 24 hrs by CCK-8 assay relative to untreated control; type: cell-based; conditions: thp-1, 24 h; summary of the method: as §1
THP-1 [5] = test: Antiinflammatory activity in human THP1 cells assessed as inhibition of LPS-stimulated TNF-alpha release incubated for 1 hr prior to LPS challenge measured after 24 hrs by sandwich ELISA; type: functional, cell-based
Summary of the method: (§2)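 THP-1 cells were grown in RPMI 1640 with 10% heat-inactivated FBS, 1% non-essential amino acids, 1% glutamine, penicillin and streptomycin at 37 °C under 5% CO2. They were seeded at 2 × 10⁵ cells/well and pretreated with compound for 1 h in serum-free medium. LPS (E. coli O55:B5, 250 ng/mL) was then added for 24 h at 37 °C. Supernatant TNF-α was measured by sandwich ELISA, with LPS-stimulated cells taken as 0% inhibition. Triplicates, two independent experiments.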

THP-1 [6] = test: Antiinflammatory activity in human THP1 cells assessed as inhibition of LPS-stimulated TNF-alpha release at 1 uM incubated for 1 hr prior to LPS challenge measured after 24 hrs by sandwich ELISA relative to untreated control; type: functional; summary of the method: as §2
THP-1 [7] = test: Antiinflammatory activity in human THP1 cells assessed as inhibition of LPS-stimulated TNF-alpha release at 10 uM incubated for 1 hr prior to LPS challenge measured after 24 hrs by sandwich ELISA relative to untreated control; type: functional; summary of the method: as §2
THP-1 [8] = test: Antiinflammatory activity in human THP1 cells assessed as inhibition of LPS-stimulated TNF-alpha release at 50 uM incubated for 1 hr prior to LPS challenge measured after 24 hrs by sandwich ELISA relative to untreated control; type: functional; summary of the method: as §2
THP-1 [9] = test: Antiinflammatory activity in human THP1 cells assessed as inhibition of LPS-stimulated TNF-alpha release at 100 uM incubated for 1 hr prior to LPS challenge measured after 24 hrs by sandwich ELISA relative to untreated control; type: functional; summary of the method: as §2
[10] = Antioxidant activity assessed as ABTS free radical scavenging activity after 1 min; type: functional
Summary of the method: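 ABTS radical cation was generated from 7 mM ABTS stock and 2.45 mM potassium persulfate (final) left 16 h in the dark at room temperature. Working solution (1.0 mL) was added to the compound in methanol, giving final 1–100 µg/mL. Absorbance at 734 nm was read after exactly 1 min. Percent scavenging was calculated from absorbances as in the DPPH assay.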

[11] = tested on: Radical scavenging activity; test: Antioxidant activity assessed as DPPH free radical scavenging activity after 30 mins; type: functional
Summary of the method: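 Compound solution was mixed with 316 µM DPPH solution, giving final compound concentrations of 1, 5, 12.5, 25, 50 and 100 µg/mL. The mixture was shaken 1 min and incubated at 37 °C for 30 min. Absorbance was read at 517 nm and percent scavenging was calculated as [1 − (A1 − A2)/A0] × 100.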

[12] = Antioxidant activity assessed as galvinoxyl free radical scavenging activity after 20 mins; type: functional

SMILES | IC50 [10] | IC50 [11] | IC50 [12] | fold change (FC) (THP-1 [1]) | fold change (FC) (THP-1 [2]) | fold change (FC) (THP-1 [3]) | fold change (FC) (THP-1 [4]) | inhibition (THP-1 [5]) | inhibition at 1 µM (THP-1 [6]) | inhibition at 10 µM (THP-1 [7]) | inhibition at 50 µM (THP-1 [8]) | inhibition at 100 µM (THP-1 [9])
COc1cc2ccc3cc(O)ccc3c2c(OC)c1O | 13.39 µg/mL (≈ 49.5 µM) | 11.18 µg/mL (≈ 41.4 µM) | 11.79 µg/mL (≈ 43.6 µM) | 1.4 | 1.3 | 1.1 | 1 | Dose-dependent effect | 3.5% | 15.5% | 34% | 67.5%
Cc1cc(C(C)(C)C)c(O)c(C(C)(C)C)c1 [BUTYLATED HYDROXYTOLUENE] | 36.11 µg/mL (≈ 164 µM) | 31.51 µg/mL (≈ 143 µM) | 43.7 µg/mL (≈ 198 µM) |  |  |  |  |  |  |  |  | 
c1ccc2c(c1)ccc1ccccc12 [PHENANTHRENE] | > 100 µg/mL | > 100 µg/mL | > 100 µg/mL | 1.4 | 1.3 | 1.2 | 1.1 |  | 0% | 0% | 6% | 8.5%
O=C1O[C@H]([C@@H](O)CO)C(O)=C1O [ASCORBIC ACID] | 29.17 µg/mL (≈ 166 µM) | 15.12 µg/mL (≈ 85.8 µM) | 5.23 µg/mL (≈ 29.7 µM) |  |  |  |  |  |  |  |  | 
Oc1cc(O)c2c(c1)OC(c1ccc(O)c(O)c1)C(O)C2 (stereo unspecified) [CATECHIN] | 11.46 µg/mL (≈ 39.5 µM) | 15.6 µg/mL (≈ 53.7 µM) | 18.03 µg/mL (≈ 62.1 µM) |  |  |  |  |  |  |  |  | 
c1ccc2c(c1)CCc1ccccc1-2 | > 100 µg/mL | > 100 µg/mL | > 100 µg/mL | 1.6 | 1.5 | 1.3 | 1.2 |  | 0% | 0% | 5% | 14.5%

More lines, main results first:

IC50 [10] | IC50 [11] | IC50 [12] | SMILES | fold change (FC) (THP-1 [1]) | fold change (FC) (THP-1 [2]) | fold change (FC) (THP-1 [3]) | fold change (FC) (THP-1 [4]) | inhibition (THP-1 [5]) | inhibition at 1 µM (THP-1 [6]) | inhibition at 10 µM (THP-1 [7]) | inhibition at 50 µM (THP-1 [8]) | inhibition at 100 µM (THP-1 [9])
28.3 µg/mL (≈ 76.8 µM) | 11.41 µg/mL (≈ 31 µM) | 17.03 µg/mL (≈ 46.2 µM) | COc1cc(/C=C/C(=O)CC(=O)/C=C/c2ccc(O)c(OC)c2)ccc1O [CURCUMIN] | 1.8 | 1.5 | 0.9 | 0.5 | Dose-dependent effect | 1.5% | 38% | 95.5% | 102%
15.62 µg/mL (≈ 57.4 µM) | 32.5 µg/mL (≈ 119 µM) | 17.04 µg/mL (≈ 62.6 µM) | COc1ccc2c(c1O)CCc1cc(O)cc(OC)c1-2 | 1.3 | 1.3 | 1.2 | 1 | Dose-dependent effect | 19.5% | 31% | 70% | 83%
11.72 µg/mL (≈ 43 µM) | 10.28 µg/mL (≈ 37.8 µM) | 11.66 µg/mL (≈ 42.8 µM) | COc1cc2c(c(OC)c1O)-c1ccc(O)cc1CC2 [FLAVANTHRIDIN] | 1.4 | 1.4 | 1.3 | 1.2 | Dose-dependent effect | 8% | 17.5% | 47% | 64%
16.98 µg/mL (≈ 62.4 µM) | 27.8 µg/mL (≈ 102 µM) | 17.97 µg/mL (≈ 66 µM) | COc1cc(O)c2c(c1)CCc1c-2ccc(OC)c1O | 1.5 | 1.4 | 1.2 | 1.1 | Dose-dependent effect | 9% | 30% | 79% | 94%
